Measured values as given in ChEMBL document CHEMBL4118228, “Chemical space screening around Phe3 in opioid peptides: Modulating µ versus δ agonism by Suzuki-Miyaura cross-couplings” (Bioorg Med Chem Lett, 2018).
Calls of active or inactive are those of the source. The calls are words filed in the database; no cut-off is given here. Non-standard residues stand in square brackets, D forms with d. Residues, ends and D or L forms follow the SMILES beside them. Phe(3-Ph) = N[C@@H](Cc1cccc(-c2ccccc2)c1)C(=O)O; Phe(2-Ph) = N[C@@H](Cc1ccccc1-c1ccccc1)C(=O)O; Bip = N[C@@H](Cc1ccc(-c2ccccc2)cc1)C(=O)O; Dmt = Cc1cc(O)cc(C)c1C[C@H](N)C(=O)O

Assays:
Mus musculus = species on record: Mus musculus; experiment: Selectivity ratio of IC50 for mouse Flag-tagged delta-opioid receptor to IC50 for mouse Flag-tagged mu-opioid receptor
Mu-type opioid receptor [1] = molecular target: Mu-type opioid receptor (Mus musculus, UniProt P42866); experiment: Displacement of [125I]-DAMGO from mouse Flag-tagged mu-opioid receptor expressed in HEK293 cell membranes after 60 mins by gamma counting
Mu-type opioid receptor (Mus musculus, UniProt P42866), sequence (P42866 whole entry): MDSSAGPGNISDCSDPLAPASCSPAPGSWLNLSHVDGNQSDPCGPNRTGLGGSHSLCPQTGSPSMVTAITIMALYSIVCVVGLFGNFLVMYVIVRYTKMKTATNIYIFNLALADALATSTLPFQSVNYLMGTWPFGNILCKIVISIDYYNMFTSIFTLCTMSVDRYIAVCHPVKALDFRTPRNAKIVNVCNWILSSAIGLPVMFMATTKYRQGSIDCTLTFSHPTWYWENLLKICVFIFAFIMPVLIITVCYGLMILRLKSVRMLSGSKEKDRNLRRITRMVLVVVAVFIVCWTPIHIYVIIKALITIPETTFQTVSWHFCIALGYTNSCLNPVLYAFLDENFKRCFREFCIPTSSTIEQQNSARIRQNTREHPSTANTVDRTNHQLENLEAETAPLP

[2] = molecular target: T1, Delta-type opioid receptor (Mus musculus, UniProt P32300); experiment: Displacement of [125I]-Deltorphin 2 from mouse Flag-tagged delta-opioid receptor expressed in HEK293 cell membranes after 60 mins by gamma counting
T1 sequence (P32300 whole entry): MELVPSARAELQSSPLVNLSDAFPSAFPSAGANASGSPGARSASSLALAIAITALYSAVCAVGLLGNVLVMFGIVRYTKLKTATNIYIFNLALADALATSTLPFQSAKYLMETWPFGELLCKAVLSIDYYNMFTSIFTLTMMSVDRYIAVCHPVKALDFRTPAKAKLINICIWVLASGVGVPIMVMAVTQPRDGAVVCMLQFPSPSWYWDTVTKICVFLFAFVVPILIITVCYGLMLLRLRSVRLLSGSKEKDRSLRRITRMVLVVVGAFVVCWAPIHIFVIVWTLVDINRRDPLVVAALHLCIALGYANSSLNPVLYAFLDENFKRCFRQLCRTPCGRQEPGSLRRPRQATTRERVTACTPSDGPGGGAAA

[3] = molecular target: Mu-type opioid receptor (Cavia porcellus) (UniProt P97266); experiment: Antagonist activity at mu-opioid receptor in guinea pig ileum assessed as effect on electrically induced contractions; type: functional
Mu-type opioid receptor (Cavia porcellus), sequence (P97266 whole entry): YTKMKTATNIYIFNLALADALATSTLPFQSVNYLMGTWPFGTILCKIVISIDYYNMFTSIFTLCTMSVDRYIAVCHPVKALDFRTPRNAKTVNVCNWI

[4] = molecular target: Delta-type opioid receptor (Mus musculus) (UniProt P32300); experiment: Partial agonist activity at delta-opioid receptor in mouse vasa deferens assessed as inhibition of electrically induced contractions; type: functional
Delta-type opioid receptor (Mus musculus), sequence (P32300 whole entry): as the sequence (P32300 whole entry) above

Mu-type opioid receptor [5] = molecular target: Mu-type opioid receptor (Cavia porcellus, UniProt P97266); experiment: Agonist activity at mu-opioid receptor in guinea pig ileum assessed as inhibition of electrically induced contractions; type: functional
Mu-type opioid receptor (Cavia porcellus, UniProt P97266), sequence (P97266 whole entry): as the sequence (P97266 whole entry) above

[6] = molecular target: Delta-type opioid receptor (Rattus norvegicus, UniProt P33533); experiment: Agonist activity at rat delta-opioid receptor expressed in HEK293 cells co-expressing Rluc2-EPAC-GFP10 biosenser assessed as inhibition of forskolin-induced cAMP level after 10 mins by fluorescence based assay; type: functional, cell-based
Delta-type opioid receptor (Rattus norvegicus, UniProt P33533), sequence (P33533 whole entry): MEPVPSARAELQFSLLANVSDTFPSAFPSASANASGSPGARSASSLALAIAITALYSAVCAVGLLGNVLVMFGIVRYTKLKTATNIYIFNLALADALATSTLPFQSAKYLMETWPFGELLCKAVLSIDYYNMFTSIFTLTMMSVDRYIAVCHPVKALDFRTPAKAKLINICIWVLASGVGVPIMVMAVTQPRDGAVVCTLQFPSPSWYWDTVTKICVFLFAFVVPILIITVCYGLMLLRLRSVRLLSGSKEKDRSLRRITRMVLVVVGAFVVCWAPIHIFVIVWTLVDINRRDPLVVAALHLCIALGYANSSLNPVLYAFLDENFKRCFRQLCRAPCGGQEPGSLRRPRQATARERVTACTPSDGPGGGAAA

[7] = molecular target: T1, Delta-type opioid receptor; experiment: Agonist activity at delta-opioid receptor in mouse vasa deferens assessed as inhibition of electrically induced contractions; type: functional
[8] = molecular target: Mu-type opioid receptor (Rattus norvegicus) (UniProt P33535); experiment: Potency index, ratio of DAMGO EC50 to compound EC50 for rat mu-opioid receptor expressed in HEK293 cells co-expressing Rluc2-EPAC-GFP10 biosenser by cAMP accumulation assay; type: functional, cell-based
Mu-type opioid receptor (Rattus norvegicus), sequence (P33535 whole entry): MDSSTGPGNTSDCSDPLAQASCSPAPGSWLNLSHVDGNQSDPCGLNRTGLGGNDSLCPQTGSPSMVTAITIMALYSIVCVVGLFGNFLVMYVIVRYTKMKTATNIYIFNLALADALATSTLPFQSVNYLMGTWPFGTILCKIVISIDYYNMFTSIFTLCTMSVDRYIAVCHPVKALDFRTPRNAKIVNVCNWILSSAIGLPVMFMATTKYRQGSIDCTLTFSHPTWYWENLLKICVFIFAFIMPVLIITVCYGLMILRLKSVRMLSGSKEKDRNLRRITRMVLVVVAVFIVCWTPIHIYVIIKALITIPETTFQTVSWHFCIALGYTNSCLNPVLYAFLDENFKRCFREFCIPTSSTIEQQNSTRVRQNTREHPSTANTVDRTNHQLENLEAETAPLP

[9] = molecular target: Mu-type opioid receptor (Cavia porcellus) (UniProt P97266); experiment: Potency index, ratio of DAMGO IC50 to compound IC50 for mu-opioid receptor in guinea pig ileum
Mu-type opioid receptor [10] = molecular target: Mu-type opioid receptor (Rattus norvegicus, UniProt P33535); experiment: Agonist activity at rat mu-opioid receptor expressed in HEK293 cells co-expressing Rluc2-EPAC-GFP10 biosenser assessed as inhibition of forskolin-induced cAMP level after 10 mins by fluorescence based assay; type: functional, cell-based
Mu-type opioid receptor (Rattus norvegicus, UniProt P33535), sequence (P33535 whole entry): as above

Rattus norvegicus [11] = species on record: Rattus norvegicus; experiment: Antinociceptive activity in Sprague-Dawley rat model of thermal-induced nociception assessed as increase in latency to tail withdrawal at 1 nmol, it measured at every 10 mins for 1 hr by tail flick assay; type: functional, organism-based
Method in brief: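 Compound given intrathecally to rats; tail-flick test measured withdrawal response to a thermal stimulus.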

Rattus norvegicus [12] = species on record: Rattus norvegicus; experiment: Potency index, ratio of antinociceptive activity of DAMGO to antinociceptive activity of compound in Sprague-Dawley rat model of thermal-induced nociception by tail flick assay; type: functional
[13] = molecular target: Delta-type opioid receptor (Rattus norvegicus) (UniProt P33533); experiment: Partial agonist activity at rat delta-opioid receptor expressed in HEK293 cells co-expressing Rluc2-EPAC-GFP10 biosenser assessed as inhibition of forskolin-induced cAMP level after 10 mins by fluorescence based assay; type: functional, cell-based
Delta-type opioid receptor (Rattus norvegicus), sequence (P33533 whole entry): as the sequence (P33533 whole entry) above

Row | Structure (SMILES) | Ratio IC50 (Mus musculus) | IC50 (Mu-type opioid receptor [1]) [nM] | IC50 [2] [nM] | Ke [3] [nM] | IC20 [4] [nM] | IC50 (Mu-type opioid receptor [5]) [nM] | EC50 [6] [nM] | IC50 [7] [nM] | Ratio EC50 [8] | Ratio IC50 [9] | EC50 (Mu-type opioid receptor [10]) [nM] | Activity (Rattus norvegicus [11]) | Ratio (Rattus norvegicus [12]) | IC35 [4] [nM] | IC40 [4] [nM] | Emax [13] [%]
1 | Cc1cc(O)cc(C)c1C[C@H](N)C(=O)N[C@H](CCCNC(=N)N)C(=O)N[C@@H](Cc1ccc(-c2ccccc2)cc1)C(=O)NCC(N)=O (H-[Dmt][dR][Bip]G-NH2) | 6 | 7.08 | 42.3 | 114 | 3090 | – | – | – | – | – | – | – | – | – | – | –
2 | CC(C)[C@H](NC(=O)[C@H](CCC(=O)O)NC(=O)[C@H](Cc1ccccc1)NC(=O)[C@@H](C)NC(=O)[C@@H](N)Cc1ccc(O)cc1)C(=O)N[C@H](C(=O)NCC(=O)O)C(C)C [DELTORPHIN] | – | 627 | – | – | – | 854 | 0.1 | – | – | – | – | – | – | – | – | –
3 | C=Cc1cccc(C[C@H](NC(=O)[C@@H](CCCNC(=N)N)NC(=O)[C@@H](N)Cc2c(C)cc(O)cc2C)C(=O)NCC(N)=O)c1 | 359 | 0.46 | 165 | – | – | 1.43 | – | 9.74 | – | – | – | – | – | – | – | –
4 | C=Cc1ccccc1C[C@H](NC(=O)[C@@H](CCCNC(=N)N)NC(=O)[C@@H](N)Cc1c(C)cc(O)cc1C)C(=O)NCC(N)=O | 38 | 0.47 | 18 | – | – | 0.389 | 7 | 0.406 | 20 | 70 | 0.012 | – | – | – | – | –
5 | CC(C)=Cc1ccccc1C[C@H](NC(=O)[C@@H](CCCNC(=N)N)NC(=O)[C@@H](N)Cc1c(C)cc(O)cc1C)C(=O)NCC(N)=O | 1030 | 0.57 | 585 | – | – | 0.701 | 19.4 | 0.63 | – | – | 0.1 | Active | 10 | – | – | –
6 | C[C@@H](NC(=O)[C@@H](N)Cc1ccc(O)cc1)C(=O)NCC(=O)N(C)[C@@H](Cc1ccccc1)C(=O)NCCO [DAMGO] | – | – | – | – | – | 28.3 | – | – | – | – | – | – | – | – | – | –
7 | Cc1cc(O)cc(C)c1C[C@H](N)C(=O)N[C@H](CCCNC(=N)N)C(=O)N[C@@H](Cc1cccc(-c2ccsc2)c1)C(=O)NCC(N)=O | 583 | 1.03 | 601 | – | – | 30.4 | – | – | – | – | – | – | – | 52.8 | – | –
8 | Cc1cc(O)cc(C)c1C[C@H](N)C(=O)N[C@H](CCCNC(=N)N)C(=O)N[C@@H](Cc1ccc(-c2ccsc2)cc1)C(=O)NCC(N)=O | 61 | 5.04 | 309 | 138 | 3960 | – | – | – | – | – | – | – | – | – | – | –
9 | Cc1cc(O)cc(C)c1C[C@H](N)C(=O)N[C@H](CCCNC(=N)N)C(=O)N[C@@H](Cc1ccccc1-c1ccccc1)C(=O)NCC(N)=O | 38 | 0.54 | 20.3 | – | – | 3.47 | – | 6.99 | – | – | – | – | – | – | – | –
10 | C=Cc1ccc(C[C@H](NC(=O)[C@@H](CCCNC(=N)N)NC(=O)[C@@H](N)Cc2c(C)cc(O)cc2C)C(=O)NCC(N)=O)cc1 | 777 | 1.82 | 1410 | – | – | 24.1 | – | 430 | – | – | – | – | – | – | – | –
11 | Cc1cc(O)cc(C)c1C[C@H](N)C(=O)N[C@H](CCCNC(=N)N)C(=O)N[C@@H](Cc1ccccc1-c1ccsc1)C(=O)NCC(N)=O | 431 | 1.45 | 625 | – | – | 1.54 | 49 | 2.75 | – | – | 0.04 | – | – | – | – | –
12 | Cc1cc(O)cc(C)c1C[C@H](N)C(=O)N[C@H](CCCNC(=N)N)C(=O)N[C@@H](Cc1cccc(-c2ccccc2)c1)C(=O)NCC(N)=O (H-[Dmt][dR][Phe(3-Ph)]G-NH2) | 316 | 0.85 | 269 | – | – | 61.7 | – | – | – | – | – | – | – | – | 117 | –
13 | Cc1cc(O)cc(C)c1C[C@H](N)C(=O)N[C@H](C)C(=O)N[C@@H](Cc1ccccc1-c1ccsc1)C(=O)NCC(N)=O | 4 | 240 | 687 | – | – | 1.27 | 56 | 2.16 | – | – | 34.8 | – | – | – | – | 70
14 | C=Cc1ccccc1C[C@H](NC(=O)[C@@H](C)NC(=O)[C@@H](N)Cc1c(C)cc(O)cc1C)C(=O)NCC(N)=O | 32 | 0.25 | 8 | – | – | 1.18 | 5.8 | 2.81 | – | – | 0.006 | – | – | – | – | –
15 | Cc1cc(O)cc(C)c1C[C@H](N)C(=O)N[C@H](C)C(=O)N[C@@H](Cc1ccccc1-c1ccccc1)C(=O)NCC(N)=O (H-[Dmt][dA][Phe(2-Ph)]G-NH2) | 57 | 0.35 | 19.8 | – | – | 1.6 | 4.9 | 2.6 | – | – | 0.12 | Active | 10 | – | – | –
